ChEMBL document CHEMBL1649560, “Beta-lactamase-mediated beta-lactam resistance in Campylobacter species: prevalence of Cj0299 (bla OXA-61) and evidence for a novel beta-Lactamase in C. jejuni” (2009)
Converted amounts (≈) assume the structure as drawn.

Tests used:
Type in all cases: functional
Campylobacter jejuni [1] = assay: Antibacterial activity against bla gene-positive and nitrocefin reaction-positive beta-lactamase harboring Campylobacter jejuni isolate P286 by NCCLS agar doubling dilution method in presence of clavulanic acid
Summary of the method: (§1)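 MICs by agar doubling dilution per the NCCLS (now CLSI) Campylobacter Working Group method. Isolates came from UK chicken flocks (feces, ceca or farm environment), 2000–2006. C. jejuni NCTC 11168 and C. coli NCTC 11366 served as control strains. The ampicillin resistance cutoff was 8 μg/ml; BSAC/CLSI Enterobacteriaceae guidelines were used for other agents.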

Campylobacter coli [2] = assay: Antibacterial activity against bla gene-positive and nitrocefin reaction-positive beta-lactamase harboring Campylobacter coli isolate P321 by NCCLS agar doubling dilution method in presence of clavulanic acid
Summary of the method: (§2)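 MICs of β-lactams by agar doubling dilution following the NCCLS (CLSI) Campylobacter Working Group procedure, with C. jejuni NCTC 11168 and C. coli NCTC 11366 as controls. Isolates were from UK poultry flocks. β-Lactamase status was set by Cj0299 PCR (281-bp amplimer) and by a nitrocefin colour change of sonicated lysate within 5 min, or within 30 min on repeat.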

Campylobacter jejuni [3] = assay: Antibacterial activity against bla gene-negative and nitrocefin reaction-negative beta-lactamase harboring Campylobacter jejuni isolate P850 by NCCLS agar doubling dilution method in presence of clavulanic acid; summary of the method: as §2
Campylobacter jejuni [4] = assay: Antibacterial activity against bla gene-positive and nitrocefin reaction-positive beta-lactamase harboring Campylobacter jejuni isolate P316 by NCCLS agar doubling dilution method in presence of clavulanic acid; summary of the method: as §1
Campylobacter jejuni [5] = assay: Antibacterial activity against bla gene-positive and nitrocefin reaction-positive beta-lactamase harboring Campylobacter jejuni isolate P1618 by NCCLS agar doubling dilution method in presence of clavulanic acid; summary of the method: as §2
Campylobacter jejuni [6] = assay: Antibacterial activity against bla gene-positive and nitrocefin reaction-positive beta-lactamase harboring Campylobacter jejuni isolate P1730 by NCCLS agar doubling dilution method in presence of clavulanic acid; summary of the method: as §1
Campylobacter jejuni [7] = assay: Antibacterial activity against bla gene-negative and nitrocefin reaction-positive beta-lactamase harboring Campylobacter jejuni isolate P843 by NCCLS agar doubling dilution method in presence of clavulanic acid; summary of the method: as §2
Campylobacter coli [8] = assay: Antibacterial activity against bla-positive and beta-lactamase-weakly positive Campylobacter coli isolate P1627 by NCCLS agar doubling dilution method in presence of clavulanic acid
Summary of the method: (§3)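 MICs by agar doubling dilution following the NCCLS (CLSI) Campylobacter Working Group procedure, applied to ampicillin- and amoxicillin-resistant isolates from UK chicken flocks (2000–2006). C. jejuni NCTC 11168 and C. coli NCTC 11366 served as control strains. Resistance was called at an ampicillin cutoff of 8 μg/ml. Other agents were judged against Enterobacteriaceae guidelines (BSAC, CLSI).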

Campylobacter coli [9] = assay: Antibacterial activity against Campylobacter coli by NCCLS agar doubling dilution method; summary of the method: as §3
Campylobacter jejuni [10] = assay: Antibacterial activity against Campylobacter jejuni isolate P338 harboring blaOXA-61::cat gene by NCCLS agar doubling dilution method in presence of clavulanic acid
Summary of the method: (§4)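 Agar doubling dilution MICs (NCCLS/CLSI Campylobacter Working Group method) against Cj0299-inactivated mutants. Mutants were made by transforming the C. jejuni isolate with pCI and selecting on Mueller-Hinton agar with 10 μg/ml chloramphenicol for 3–5 days. Chromosomal insertion was confirmed by PCR with Cj0299 and cat primers.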

Campylobacter jejuni [11] = assay: Antibacterial activity against bla gene-positive and nitrocefin reaction-positive beta-lactamase harboring Campylobacter jejuni isolate P1093 by NCCLS agar doubling dilution method in presence of clavulanic acid; summary of the method: as §2
Campylobacter jejuni [12] = assay: Antibacterial activity against bla gene-positive and nitrocefin reaction-positive beta-lactamase harboring Campylobacter jejuni isolate P1650 by NCCLS agar doubling dilution method in presence of clavulanic acid; summary of the method: as §1
Campylobacter jejuni [13] = assay: Antibacterial activity against bla gene-positive and nitrocefin reaction-negative beta-lactamase harboring Campylobacter jejuni isolate P1699 by NCCLS agar doubling dilution method in presence of clavulanic acid; summary of the method: as §2
Campylobacter jejuni [14] = assay: Antibacterial activity against Campylobacter jejuni isolate P1093 harboring blaOXA-61::cat gene by NCCLS agar doubling dilution method in presence of clavulanic acid; summary of the method: as §4
Campylobacter jejuni [15] = assay: Antibacterial activity against Campylobacter jejuni by NCCLS agar doubling dilution method in presence of clavulanic acid; summary of the method: as §3
Campylobacter jejuni [16] = assay: Antibacterial activity against bla gene-negative and nitrocefin reaction-negative beta-lactamase harboring Campylobacter jejuni isolate P1962 by NCCLS agar doubling dilution method in presence of clavulanic acid; summary of the method: as §2
Campylobacter jejuni [17] = assay: Antibacterial activity against bla gene-positive and nitrocefin reaction-negative beta-lactamase harboring Campylobacter jejuni isolate NCTC 11168 by NCCLS agar doubling dilution method in presence of clavulanic acid; summary of the method: as §2
Campylobacter jejuni [18] = assay: Antibacterial activity against Campylobacter jejuni by NCCLS agar doubling dilution method; summary of the method: as §3
Campylobacter jejuni [19] = assay: Antibacterial activity against bla gene-positive and nitrocefin reaction-positive beta-lactamase harboring Campylobacter jejuni isolate P338 by NCCLS agar doubling dilution method in presence of clavulanic acid; summary of the method: as §1
Campylobacter coli [20] = assay: Antibacterial activity against Campylobacter coli by NCCLS agar doubling dilution method in presence of clavulanic acid; summary of the method: as §3
Campylobacter jejuni [21] = assay: Antibacterial activity against bla gene-positive and nitrocefin reaction-negative beta-lactamase harboring Campylobacter jejuni isolate P1698 by NCCLS agar doubling dilution method in presence of clavulanic acid; summary of the method: as §2
Campylobacter jejuni [22] = assay: Antibacterial activity against Campylobacter jejuni isolate P270 harboring blaOXA-61::cat gene by NCCLS agar doubling dilution method in presence of clavulanic acid
Campylobacter jejuni [23] = assay: Antibacterial activity against bla gene-negative and nitrocefin reaction-positive beta-lactamase harboring Campylobacter jejuni isolate P854 by NCCLS agar doubling dilution method in presence of clavulanic acid; summary of the method: as §2
Campylobacter jejuni [24] = assay: Antibacterial activity against bla gene-positive and nitrocefin reaction-positive beta-lactamase harboring Campylobacter jejuni isolate P285 by NCCLS agar doubling dilution method in presence of clavulanic acid; summary of the method: as §1
Campylobacter jejuni [25] = assay: Antibacterial activity against bla gene-positive and nitrocefin reaction-positive beta-lactamase harboring Campylobacter jejuni isolate P305 by NCCLS agar doubling dilution method in presence of clavulanic acid; summary of the method: as §1
Campylobacter coli [26] = assay: Antibacterial activity against bla gene-positive and nitrocefin reaction-positive beta-lactamase harboring Campylobacter coli isolate P1826 by NCCLS agar doubling dilution method in presence of clavulanic acid; summary of the method: as §2
Campylobacter jejuni [27] = assay: Antibacterial activity against bla gene-negative and nitrocefin reaction-negative beta-lactamase harboring Campylobacter jejuni isolate P835 by NCCLS agar doubling dilution method in presence of clavulanic acid; summary of the method: as §2
Campylobacter jejuni [28] = assay: Antibacterial activity against bla gene-positive and nitrocefin reaction-positive beta-lactamase harboring Campylobacter jejuni isolate P790 by NCCLS agar doubling dilution method in presence of clavulanic acid; summary of the method: as §1

For `O=C(O)[C@H]1/C(=C/CO)O[C@@H]2CC(=O)N21` [CLAVULANIC ACID], the MIC (Campylobacter jejuni [1]) was 8 µg/mL, the MIC (Campylobacter coli [2]) was 8 µg/mL and the MIC (Campylobacter jejuni [3]) was 4 µg/mL. The MIC (Campylobacter jejuni [4]) was 8 µg/mL, the MIC (Campylobacter jejuni [5]) was 2 µg/mL and the MIC (Campylobacter jejuni [6]) was 8 µg/mL. For the same compound, the MIC (Campylobacter jejuni [7]) was 4 µg/mL, the MIC (Campylobacter coli [8]) was 4 µg/mL and the MIC50 (Campylobacter coli [9]) was 16 µg/mL (≈ 80.3 µM). The MIC90 (Campylobacter coli [9]) was 32 µg/mL (≈ 161 µM), the MIC (Campylobacter jejuni [10]) was 1 µg/mL and the MIC (Campylobacter jejuni [11]) was 32 µg/mL. It also gave an MIC (Campylobacter jejuni [12]) of 4 µg/mL, an MIC (Campylobacter jejuni [13]) of 4 µg/mL and an MIC (Campylobacter jejuni [14]) of 0.5 µg/mL. For the same compound, the MIC50 (Campylobacter jejuni [15]) was 4 µg/mL, the MIC90 (Campylobacter jejuni [15]) was 8 µg/mL and the MIC (Campylobacter jejuni [16]) was 0.5 µg/mL. It also gave an MIC (Campylobacter jejuni [17]) of 1 µg/mL, an MIC50 (Campylobacter jejuni [18]) of 4 µg/mL (≈ 20.1 µM) and an MIC90 (Campylobacter jejuni [18]) of 8 µg/mL (≈ 40.2 µM). For the same compound, the MIC (Campylobacter jejuni [19]) was 8 µg/mL, the MIC50 (Campylobacter coli [20]) was 16 µg/mL and the MIC90 (Campylobacter coli [20]) was 32 µg/mL. For the same compound, the MIC (Campylobacter jejuni [21]) was 1 µg/mL, the MIC (Campylobacter jejuni [22]) was 0.25 µg/mL and the MIC (Campylobacter jejuni [23]) was 4 µg/mL. For the same compound, the MIC (Campylobacter jejuni [24]) was 8 µg/mL, the MIC (Campylobacter jejuni [25]) was 8 µg/mL and the MIC (Campylobacter coli [26]) was 8 µg/mL. For the same compound, the MIC (Campylobacter jejuni [27]) was 0.5 µg/mL and the MIC (Campylobacter jejuni [28]) was 16 µg/mL.
